Reference: ChEMBL document CHEMBL4033664, “Synthesis of benzoxazole derivatives as interleukin-6 antagonists” (Bioorg Med Chem, 2017)
The source made the active and inactive calls. No cut-off for these calls is given here.

Assays:
TH2 cell [1] = test: Antiinflammatory activity in C57BL6 mouse CD4-positive T-effector TH2 cells assessed as suppression of IL-4 levels at 10 uM preincubated for 3 to 4 days followed by anti-CD3 stimulation for 24 hrs by ELISA; assay type: functional, cell-based
Outline: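 Mouse C57BL6 lymph node and spleen CD4+ T cells were primed for 24 h with anti-CD3 (2 µg/ml) and anti-CD28 (1 µg/ml). Th2 polarization used IL-4 (10 ng/ml) and anti-IFN-γ (1 µg/ml) with compound at 10 µM, refreshed every other day for 3-4 days. Cells were restimulated with anti-CD3 (1 µg/ml) for 24 h, and supernatant IL-4 was measured by biotin/streptavidin-peroxidase sandwich ELISA.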

TH2 cell [2] = test: Antiinflammatory activity in C57BL6 mouse CD4-positive T-effector TH2 cells assessed as suppression of IL-13 levels at 10 uM preincubated for 3 to 4 days followed by anti-CD3 stimulation for 24 hrs by ELISA; assay type: functional, cell-based
Th1 [3] = test: Antiinflammatory activity in C57BL6 mouse CD4-positive T-effector Th1 cells assessed as suppression of anti-CD3/IL-12-induced IFNgamma levels at 10 uM preincubated for 3 to 4 days followed by anti-CD3 stimulation for 24 hrs by ELISA; assay type: functional, cell-based
Outline: (§1)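 CD4+ T cells were isolated from C57BL6 mouse lymph node and spleen and primed with anti-CD3 (2 µg/ml) plus anti-CD28 (1 µg/ml) for 24 h. Compound (10 µM) was added with IL-12 (10 ng/ml) and anti-IL-4 (5 µg/ml), renewed every other day for 3-4 days, then cells were restimulated with anti-CD3 (1 µg/ml) for 24 h. Supernatant cytokine was measured by sandwich ELISA with peroxidase-streptavidin and OD read-out.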

Th17 = test: Antiinflammatory activity in C57BL6 mouse CD4-positive T-effector Th17 cells assessed as suppression of IL-17 levels at 10 uM preincubated for 3 to 4 days followed by anti-CD3 stimulation for 24 hrs by ELISA; assay type: functional, cell-based
TH2 cell [4] = test: Antiinflammatory activity in C57BL6 mouse CD4-positive T-effector TH2 cells assessed as suppression of IL-5 levels at 10 uM preincubated for 3 to 4 days followed by anti-CD3 stimulation for 24 hrs by ELISA; assay type: functional, cell-based
[5] = molecular target: Interleukin-6 (Homo sapiens) (UniProt P05231); test: Inhibition of IL-6 signaling pathway in human HepG2 cells transfected with p-STAT3-Luc assessed as reduction in IL-6 induced STAT3 phosphorylation at 20 ug/ml preincubated for 1 hr followed by IL-6 induction measured after 10 mins by immunoblot analysis; assay type: cell-based
Interleukin-6 (Homo sapiens), sequence (P05231 whole entry): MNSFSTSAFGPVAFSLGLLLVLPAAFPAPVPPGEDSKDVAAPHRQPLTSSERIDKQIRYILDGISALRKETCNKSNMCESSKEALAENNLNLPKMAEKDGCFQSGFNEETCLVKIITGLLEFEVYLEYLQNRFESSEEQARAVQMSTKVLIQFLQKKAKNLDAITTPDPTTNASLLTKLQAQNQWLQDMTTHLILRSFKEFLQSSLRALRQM
Outline: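 HepG2 cells were grown in MEM to 80% confluence and serum-starved for 6 h. They were treated with compound for 1 h, then with IL-6 (20 ng/ml) for 10 min. Lysates were run on SDS-PAGE and immunoblotted with anti-phospho-STAT3. Scanned band intensity was expressed relative to the IL-6-only band, set at 100%.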

[6] = Cytotoxicity against human HepG2 cells assessed as cell viability at 10 ug/ml after 48 hrs by MTT assay; assay type: cell-based; conditions: read-out: Activity
Outline: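 HepG2 cells in MEM with 10% FBS were exposed to compound at 1, 3, 10, 30 or 100 µg/ml for 48 h, then given MTT for 3 h. Formazan was dissolved in DMSO and OD read at 570 nm. Triplicates from three independent experiments, mean ± SE.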

Th1 [7] = test: Antiinflammatory activity in C57BL6 mouse CD4-positive T-effector Th1 cells assessed as suppression of anti-CD3/IL-12-induced IL-2 levels at 10 uM preincubated for 3 to 4 days followed by anti-CD3 stimulation for 24 hrs by ELISA; assay type: functional, cell-based; outline: as §1
[8] = Proinflammatory activity in C57BL6 mouse CD4-positive T-effector Th1 cells assessed as increase in anti-CD3/IL-12-induced IFNgamma levels at 10 uM preincubated for 3 to 4 days followed by anti-CD3 stimulation for 24 hrs by ELISA; assay type: ADME, cell-based; conditions: th1, 24 h; outline: as §1
[9] = Proinflammatory activity in C57BL6 mouse CD4-positive T-effector Th1 cells assessed as increase in anti-CD3/IL-12-induced IL-2 levels at 10 uM preincubated for 3 to 4 days followed by anti-CD3 stimulation for 24 hrs by ELISA; assay type: ADME, cell-based; conditions: th1, 24 h; outline: as §1

| inhibition [5] [%] | Compound | viability at 48 h, 10 ug/ml [6] [%] | also measured |
| --- | --- | --- | --- |
| 97.5 | CCc1ccc(Nc2nc3cc(N)ccc3o2)cc1 | 70.8 | Activity (TH2 cell [1]): Active; Activity (TH2 cell [2]): Active; Activity (Th1 [3]): Active; Activity (Th17): Active; Activity (TH2 cell [4]): Active; Activity (Th1 [7]): Active |
| 84.6 | CCc1ccc(Nc2nc3cc(NC(=O)c4ccccc4Nc4cccc(C(F)(F)F)c4)ccc3o2)cc1 | 38.2 |  |
| 86.5 | CCc1ccc(Nc2nc3cc(NC(=O)c4ccc(C(C)(C)C)cc4)ccc3o2)cc1 | 59.8 |  |
| 69.3 | CCc1ccc(Nc2nc3cc(NC(=O)c4ccc(Cl)c(Cl)c4)ccc3o2)cc1 |  |  |
| 83.7 | CCc1ccc(Nc2nc3cc(NC(=O)c4cc(OC)c(OC)c(OC)c4)ccc3o2)cc1 | 16.4 |  |
| 91.7 | CCc1ccc(Nc2nc3cc(NC(=O)c4cccc(CCl)c4)ccc3o2)cc1 | 41.1 |  |
| 26.2 | CCc1ccc(Nc2nc3cc(NC(=O)c4ccc(OC)c(OC)c4)ccc3o2)cc1 |  |  |

The next lines start with the compound.

| Compound | inhibition [5] [%] | viability at 48 h, 10 ug/ml [6] [%] | also measured |
| --- | --- | --- | --- |
| CCc1ccc(Nc2nc3cc(NC(=O)c4cc(F)cc(C(F)(F)F)c4)ccc3o2)cc1 | 50.2 |  |  |
| CCc1ccc(Nc2nc3cc(NC(=O)c4cc([N+](=O)[O-])ccc4Cl)ccc3o2)cc1 | 65.6 |  |  |
| CCc1ccc(Nc2nc3cc(NC(=O)Cc4ccccc4)ccc3o2)cc1 | 61.7 |  |  |
| CCc1ccc(Nc2nc3cc(NC(=O)c4ccc(CC)cc4)ccc3o2)cc1 | 63.3 |  |  |
| CCCCCCCc1ccc(C(=O)Nc2ccc3oc(Nc4ccc(CC)cc4)nc3c2)cc1 | 57.2 |  |  |
| CCc1ccc(Nc2nc3cc(NC(=O)c4ccc([N+](=O)[O-])cc4Cl)ccc3o2)cc1 | 20 |  |  |
| CCc1ccc(Nc2nc3cc(NC(=O)c4ccccc4)ccc3o2)cc1 | 93.1 | 65.6 |  |
| CCc1ccc(Nc2nc3cc(NC(=O)c4ccc(Cl)cc4)ccc3o2)cc1 | 12.1 |  | Activity (TH2 cell [1]): inactive; Activity [8]: Toxic; Activity (TH2 cell [2]): inactive; Activity [9]: Toxic; Activity (Th17): inactive; Activity (TH2 cell [4]): inactive |
| CCOc1ccccc1C(=O)Nc1ccc2oc(Nc3ccc(CC)cc3)nc2c1 | 58 |  |  |
